In the library only some 2% were active in any assay of this set; here they are far more common.
FN deposit inh = fibronectin deposition inhibition. 350,000 compounds, 0.086% hits. inhibition, % at 12.6 µM. AH1F fibroblasts, Alexa488-fibronectin deposition fluorescence, overnight. AID 743247;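 active = mean inhibition across replicates of 30% or more, regardless of how many single replicates reach that level; inconclusive = mean under 30% yet at least half of replicates reach 30%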;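 also: positive control wells lacked labelled fibronectin entirely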
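Material: AH1F fibroblast monolayer depositing Alexa488-labelled fibronectin into matrix / Amount: 10000 AH1F cells per well / Signal: fluorescence 485/525 nm / Medium: DMEM, 2% serum / Compound: single dose, pinned / Incubation: 1 h cell adhesion before compound, then overnight fibronectin incubation / Reagent: Alexa488-FN, 24 nM final / Read-out: inhibition of fibronectin deposition signal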
XiGFP reactiv = X-chromosome reactivation activator; XiGFP mouse fibroblasts, % GFP-positive cells imaging, 3 d; cells co-treated with 5-aza-dC sensitizer; scaled so ellipticine positive control = 100%; AID 743238; 360,000 compounds, 0.055% hits; activation, % at 7.58 µM;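 active = mean normalized replicate activation at least 10% and every replicate at or above 10%; inconclusive = only one of the two criteria met; inactive = mean below 10% and not all replicates reach 10%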;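 also: 0% = median of on-plate neutral control wells and 100% = ellipticine 6 µM median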
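Material: XiGFP fibroblasts, SV40-immortalized; Buffer or medium: DMEM containing 5-aza-dC; Compound dosing: single point; Times: 3 days compound exposure.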
CASP6 VEID inh = inhibitors of human caspase-6. P55212. purified caspase-6, Z-VEID-R110 cleavage fluorescence. inhibition, % at 12.5 µM. 350,000 compounds, 0.53% hits. AID 686996;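 active = mean inhibition across replicates at least about 35%, with every replicate also reaching that limit, limit read from the data; inconclusive = only one of the two criteria met; inactive = neither criterion met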;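 also: 0% = median of neutral control wells and 100% = no fluorescence left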
Target sequence (P55212 24-179 limits assumed): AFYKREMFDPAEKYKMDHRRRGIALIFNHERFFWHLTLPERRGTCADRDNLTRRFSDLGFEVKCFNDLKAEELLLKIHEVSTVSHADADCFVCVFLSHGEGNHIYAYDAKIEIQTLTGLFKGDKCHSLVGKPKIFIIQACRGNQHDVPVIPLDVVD
Target sequence (P55212 194-293 limits assumed): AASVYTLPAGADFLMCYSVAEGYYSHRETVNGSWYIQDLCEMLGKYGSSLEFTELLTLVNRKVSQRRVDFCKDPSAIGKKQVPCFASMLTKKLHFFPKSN
DENV2 CPE = DENV2-induced cell death inhibition; DENV2-infected cells, cytopathic effect rescue, plate reader; CPE inhibition, % at 9.99 µM; 350,000 compounds, 1.7% hits; in the data active = CPE inhibition above about 20%, passing the limit was not always enough; inconclusive = no clear call, values can overlap the other calls; tested in BHK-21 cells;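 also: 0% = median of neutral control wells and 100% = median of positive control wells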
CaV13 FRET inh = Primary screen for inhibitors of IQ motif and Ca2+-dependent inactivation inhibitor domain binding in CACNA1D, Förster resonance energy transfer in living cells, …; HEK cells, CFP/YFP FRET ICDI-IQ, plate reader, 10 min; percent FRET-ratio fall versus neutral wells; inhibition, % at 12.3 µM; 340,000 compounds, 0.098% hits; AID 743397;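 active = mean replicate inhibition of at least 30% and at least 1% of replicates passing that level; inconclusive = only one of the two criteria is met; inactive = neither criterion is met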;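 also: 0% = median of the neutral control wells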
* marks the source's active call; other numbers are inactive results; ? = inconclusive; . = no result given; ! = repeats disagree.

SMILES	FN deposit inh	XiGFP reactiv	CASP6 VEID inh	DENV2 CPE	CaV13 FRET inh
Cc1ccccc1S(=O)(=O)N1CC(=O)N2[C@H](C1)[C@H](c1ccc(C#CCC3CCCC3)cc1)[C@@H]2CO	.	0	-1	5	.
COC(=O)[C@@]1(Sc2ccc(C)cc2)CC(=O)N[C@@H]1c1ccccc1	7	0	1	-7	-6
C[C@H]1CN([C@@H](C)CO)C(=O)c2cc(C#CCC3CCCC3)cnc2O[C@@H]1CN(C)S(=O)(=O)c1cccs1	.	0	0	1	.
CCOC(=O)C1=C(O)/C(=C/c2ccc(OCC(=O)O)c(OC)c2)SC1=Nc1ccc(OCC)cc1	.	0	37*	2	.
Cc1noc(C)c1S(=O)(=O)Nc1ccc2c(c1)CC(=O)N([C@@H](C)CO)C[C@@H](C)[C@H](CN(C)C(=O)NC1CCCCC1)O2	.	0	-1	22*	.
c1ccc2[nH]c3cc4ncnc4cc3nc2c1	-8	0	69*	-1	-309
COCCNC(=S)NCc1ccc2[nH]c3c(c2c1)CCCC3	3	0	18	33*	-7
C[C@@H]1CN([C@@H](C)CO)C(=O)c2cc(NC(=O)Nc3cccc4ccccc34)ccc2O[C@@H](C)CCCCO[C@H]1CN(C)C(=O)C1CCCCC1	.	0	0	22*	.
CC(=O)Nc1ccc(NC(=O)c2nc(S(=O)(=O)Cc3cccc(C)c3)ncc2Cl)cc1	18	2	.	8	-7
Nc1c(C(=O)N/N=C/c2ccc([N+](=O)[O-])cc2)cnn1-c1ccccc1	-16	0	13	46*	-5
C[C@@H]1CCCCO[C@H](CN(C)Cc2ccccc2)[C@H](C)CN([C@@H](C)CO)C(=O)c2cc(NC(=O)c3ccccc3)ccc2O1	6	0	.	27*	.
C[C@@H]1CCCCO[C@H](CN(C)Cc2ccc(C(F)(F)F)cc2)[C@H](C)CN([C@H](C)CO)C(=O)c2cc(NS(=O)(=O)c3ccc(F)cc3)ccc2O1	-8	0	0	30*	.
COC(=O)[C@@]1(Cc2ccc(F)cc2)[C@H]2c3cc(C(=O)N4CCCC4)n(Cc4ccccc4)c3C[C@H]2CN1C(=O)c1ccccc1	-6	0	-1	0	-7
COc1ccccc1NC(=O)N1CC[C@H]2[C@@H]1c1cc(C#Cc3ccc(F)cc3)ccc1N(C)[C@H]2CO	-13	0	0	34*	.
CCC(=O)Nc1ccc2c(c1)C(=O)N(C)[C@H]1CC[C@H](CC(=O)NCCc3ccncc3)O[C@@H]1CO2	1	0	.	.	.
C[C@@H]1CN([C@@H](C)CO)C(=O)c2cccc(NS(C)(=O)=O)c2O[C@H]1CN(C)C(=O)Nc1ccc(C(F)(F)F)cc1	.	0	0	79*	.
Cc1ccc(S(=O)(=O)N2CC[C@@H]3[C@@H](CO)N(C)c4ccc(-c5ccc(C#N)cc5)cc4[C@@H]32)cc1	16	0	1	-19	.
C[C@H](CO)N1C[C@H](C)[C@H](CN(C)C)Oc2cc(C#CC3(O)CCCC3)ccc2S1(=O)=O	3	-1	0	26*	.
Cc1c(C=O)c2ccccn2c1C(=O)c1cccs1	10	0	7	2	32*
O=C(O)c1cc(S(=O)(=O)O)ccc1O	.	.	.	.	-3
COc1ccc(C2=CC(=O)CC(C)(C)C2)cc1OC	13	0	1	.	-11
CO[C@@H]1CN(C)C(=O)c2ccc(NC(C)=O)cc2OC[C@@H](C)N(C(=O)Cc2ccccn2)C[C@H]1C	1	0	3	7	.
C[C@@H]1CCCCO[C@H](CN(C)S(=O)(=O)c2ccccc2)[C@@H](C)CN([C@@H](C)CO)C(=O)c2cc(NC(=O)c3ccncc3)ccc2O1	-13	0	0	83*	.
O=C(Nc1cccc(Cl)c1)N1[C@@H]2CNC[C@H]1C2c1ccc(/C=C/c2ccccc2)cc1 (stereo partly drawn)	-4	0	0	11	.
CCC(=O)Nc1ccc2c(c1)OC[C@H](C)N(C(=O)CC1CC1)C[C@@H](C)[C@@H](OC)CN(C)C2=O	-2	0	1	-9	.
SMILES	FN deposit inh	XiGFP reactiv	CASP6 VEID inh	DENV2 CPE	CaV13 FRET inh
Cc1cc(=O)oc2cc(OC(=O)c3cncc(Br)c3)ccc12	-3	0	-6	3	45*
COc1ccc2c3c(n(C)c2c1)[C@H](CO)N(C(=O)Cc1ccccc1)CC31CN(C(=O)Cc2ccccc2)C1	.	0	-3	?	.
CCCN1C[C@H](C)[C@@H](OC)CN(C)C(=O)c2cc(NC(=O)NC3CCCC3)ccc2OC[C@@H]1C	-3	0	0	-7	.
C[C@@H]1CN([C@@H](C)CO)C(=O)c2cc(NS(=O)(=O)c3cccs3)ccc2O[C@@H](C)CCCCO[C@H]1CN(C)S(=O)(=O)c1ccc(Cl)cc1	-11	0	1	-6	.
C[C@H](CO)N1C[C@H](C)[C@H](CN(C)C)Oc2cc(C#CC3CCCC3)ccc2S1(=O)=O	0	0	1	59*	.
O=c1c(Br)ccc(Br)cc1Br	36*	5	26	-1	-6
C[C@@H]1CCCCO[C@@H](CN(C)Cc2ccc(C(=O)O)cc2)[C@H](C)CN([C@H](C)CO)C(=O)c2cc(NC(=O)CCCN(C)C)ccc2O1	.	0	4	-5	.
N/C(Cc1ccc(Cl)cc1Cl)=N\OC(=O)c1ccccc1F	.	0	1	-1	-10
COc1cccc(NC(=O)N(C)C[C@H]2Oc3cc(C#CC4(O)CCCC4)ccc3S(=O)(=O)N([C@@H](C)CO)C[C@@H]2C)c1	-12	-1	1	4	.
COc1ccccc1OCC(=O)Nc1ccc(N2CCOCC2)cc1N1CCOCC1	8	0	-1	29*	-6
C/C=C/c1ccc([C@H]2[C@H](CO)N(S(=O)(=O)Cc3ccccc3)C23CN(C(=O)C2CCOCC2)C3)cc1	.	0	.	.	.
CCCN1C[C@H](C)[C@H](OC)CN(C)C(=O)c2cc(NC(=O)CC)ccc2OC[C@H]1C	.	0	.	.	.
COc1ccc(NC(=O)CN(C)C(=O)CCSc2ccc(C)cc2)cc1	4	0	-7	62*	-15

High-throughput results: PubChem, Broad Institute
